Test results as given in publication PMC3667667 (Clinical pharmacology and therapeutics, 2012).
Several values for one entry are separate records, joined by “and”; a condition that tells them apart may be missing. Identical values can stand only once.

Columns and labels:
full-length CAR (CAR1) = conditions: in vitro; ref 43 (Chen et al.); cited from earlier work
ABCB1 (P-gp) = conditions: humans, long-term treatment; ref 36 (Mouly); cited from earlier work
ABCB1 [1] = conditions: human intestinal cell line from colon adenocarcinoma; cited from earlier work
[2] = test system: CAR variant containing the APYLT insertion; conditions: in vitro; ref 43 (Chen et al.); cited from earlier work
CYP3A4 [3] = conditions: humans, long-term treatment; ref 36 (Mouly); cited from earlier work
CYP3A4 [4] = conditions: humans, long-term treatment; ref 36 (Mouly); cited from earlier work; remark: listed apart in the source
[5] = test system: hepatic bilirubin metabolism; experiment: Total bilirubin levels; assay type: in vivo, human
ABCC2 = conditions: in vivo; ref 32 (Burhenne et al.); cited from earlier work
UGT1A1 = experiment: CAR target gene expression in PBMCs treated in vitro; assay type: cell-based, human; conditions: PBMCs of drug-naive individuals, 10 μmol/l, 48 h
[6] = Pharmacokinetics of efavirenz in healthy subjects; conditions: male, human, in vivo
ABCB1 [7] = experiment: CAR target gene expression in PBMCs treated in vitro; assay type: cell-based, human; conditions: PBMCs of drug-naive individuals, 10 μmol/l, 48 h
CYP2B6 [8] = experiment: Gene expression in PBMCs isolated from treated healthy individuals; assay type: in vivo, human; conditions: single dose vs steady state; P = 0.036
CYP3A = conditions: rats, long-term treatment; cited from earlier work
CYP3A4 activity = experiment: Plasma 4β-hydroxycholesterol, marker of CYP3A4 activity; assay type: in vivo, human
ABCB1 [9] = conditions: in vivo; ref 32 (Burhenne et al.); cited from earlier work
ABCB1 [10] = conditions: cited from earlier work
ABCB1 [11] = conditions: rats, everted gut sacs, long-term treatment; cited from earlier work
CYP2B6 [12] = experiment: CAR target gene expression in PBMCs treated in vitro; assay type: cell-based, human; conditions: PBMCs of drug-naive individuals, 10 μmol/l, 48 h
CYP2B6 [13] = experiment: CYP2B6 mRNA induction in primary human hepatocytes; assay type: cell-based; conditions: freshly isolated human hepatocytes, efavirenz 1 μmol/l, vs DMSO control
CAR target genes = experiment: Gene expression in PBMCs after multiple doses of ezetimibe; assay type: in vivo, human; conditions: multiple doses of ezetimibe 10 mg, treatment period B
Summary of the method: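 PBMCs from 12 healthy male Caucasian volunteers aged 20–36 y, with the drug given after a fast of at least 10 h. EDTA blood (5 ml) drawn in the first 3 h of the pharmacokinetic day; spun 1,500g, 4 °C, 15 min; buffy coats pooled per subject, diluted in ice-cold PBS, Lymphoprep 700g, 30 min, room temperature. 1,500 ng total RNA reverse-transcribed; TaqMan real-time PCR for CYP2B6, UGT1A1, ABCB1, ABCC1, normalized to 18S-rRNA.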

ABCB1 [14] = conditions: ref 28 (Manceau et al.); cited from earlier work

Structure (SMILES): O=C1Nc2ccc(Cl)cc2[C@@](C#CC2CC2)(C(F)(F)F)O1 [efavirenz]
- Trans-activating activity toward full-length CAR (CAR1) (full-length CAR (CAR1)): high trans-activating activity
- Intestinal ABCB1 (P-gp) expression levels (ABCB1 (P-gp)): no impact
- ABCB1 expression and function in LS180 cells (ABCB1 [1]): increased expression and function
- Trans-activating activity toward CAR variant containing the APYLT insertion [2]: negligible activity
- CYP3A4-mediated metabolism (erythromycin breath test) (CYP3A4 [3]): induction
- Intestinal CYP3A4 expression levels (CYP3A4 [4]): no impact
- Total bilirubin levels after treatment ([5]; long-term efavirenz, mean ± SD, before treatment 9.82 ± 3.86, P = 0.023): 6.34 ± 2.48 mg/dL
- ABCC2 expression in PBMCs (ABCC2): no significant induction
- UGT1A1 mRNA induction in PBMCs in vitro (UGT1A1): significant induction
- CLR gluc (renal clearance) [6]: 0.050 ± 0.054 mL/min
- C max ([6]; 400 mg): 622 ± 244 ng/mL
- CL renal ([6]; 400 mg): 0.062 ± 0.031 mL/min
- AUC(0-t) ([6]; 400 mg, AUC0–24 h): 6710 ± 2340 ng·h/mL
- AUC(0-t) ([6]; 400 mg, AUC0–120 h): 17000 ± 6390 ng·h/mL
- Tmax ([6]; 400 mg, T max): 2.4 ± 1.9 h
- Tmax ([6]; Tmax): 2 to 3 h
- ABCB1 mRNA induction in PBMCs in vitro (ABCB1 [7]): significant induction
- Pearson r, increase in CYP2B6 expression in PBMCs vs reduction in efavirenz AUC (CYP2B6 [8]): 0.61 and 0.608
- Hepatic CYP3A-mediated midazolam metabolism (CYP3A): induce
- Pearson r, change in efavirenz AUC vs change in 4β-hydroxycholesterol levels (CYP3A4 activity; single dose vs steady state, P = 0.052): −0.572
- 4β-hydroxycholesterol/cholesterol ratio (CYP3A4 activity; study days 25 and 30, multiple doses of efavirenz): significant induction
- ABCB1 expression in PBMCs (ABCB1 [9]): no significant induction
- ABCB1 induction in PBMCs in vitro (ABCB1 [10]): induction
- ABCB1-mediated intestinal efflux of rhodamine 123 (ABCB1 [11]): without affecting
- CYP2B6 mRNA induction in PBMCs in vitro (CYP2B6 [12]): significant induction
- CYP2B6 expression in primary human hepatocytes (CYP2B6 [13]): significantly increased

Structure (SMILES): O=C1[C@H](CC[C@H](O)c2ccc(F)cc2)[C@@H](c2ccc(O)cc2)N1c1ccc(F)cc1 [ezetimibe]
- Impact on target gene expression in PBMCs (CAR target genes): did not observe an impact
- Impact on total bilirubin levels ([5]; multiple doses of ezetimibe, study days 15 and 17): No such impact

Structure (SMILES): CCC1(c2ccccc2)C(=O)NC(=O)NC1=O [phenobarbital]
- ABCB1 induction after treatment of cells (ABCB1 [14]): no induction

Structure (SMILES): CO[C@H]1/C=C/O[C@@]2(C)Oc3c(C)c(O)c4c(O)c(c(/C=N/N5CCN(C)CC5)c(O)c4c3C2=O)NC(=O)/C(C)=C\C=C\[C@H](C)[C@H](O)[C@@H](C)[C@@H](O)[C@@H](C)[C@H](OC(C)=O)[C@@H]1C [rifampin]
- ABCB1 induction after treatment of cells (ABCB1 [14]): no induction
